The list is not random: actives were taken first. Their share in the collection is about 2.9%.
SENP7 inh: SENP7 protease inhibition | inhibition, % at 5 µM | 330,000 compounds, 1.5% hits | recombinant SENP7, Z-RLRGG-aminoluciferin luminescence, 40 min;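 active = inhibition above about 50% at the single test dose, limit read from the data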;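 also: plate controls were DMSO with enzyme for no effect and no enzyme buffer wells for full effect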
Target sequence (Q9BQF6 706-1050 limits assumed): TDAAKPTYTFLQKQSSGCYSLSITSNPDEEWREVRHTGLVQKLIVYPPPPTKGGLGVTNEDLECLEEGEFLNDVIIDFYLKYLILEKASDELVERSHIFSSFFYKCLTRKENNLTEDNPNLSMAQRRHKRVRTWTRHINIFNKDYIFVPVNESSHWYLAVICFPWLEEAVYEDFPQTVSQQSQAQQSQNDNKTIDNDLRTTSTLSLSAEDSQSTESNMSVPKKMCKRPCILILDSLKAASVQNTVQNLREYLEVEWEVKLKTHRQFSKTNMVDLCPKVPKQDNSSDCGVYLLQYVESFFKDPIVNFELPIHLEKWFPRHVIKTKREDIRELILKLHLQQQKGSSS
Apaf1 inhib: human Apaf-1 inhibition | O14727 | reconstituted apoptosome caspase-3 activity, DEVD-Rh110 fluorescence | inhibition, % at 20 µM | 330,000 compounds, 0.71% hits; active = inhibition of at least 40% at 20 µM;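 also: plate controls were DMSO wells for no effect and DEVD-CHO caspase inhibitor wells for full effect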
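Assay system: Apoptosome proteins | Medium: pH 7.5 Hepes buffer with CHAPS, BSA, DTT | Also added: Cytochrome c and DEVD-Rh110 substrate | Times: 30 min plus 50 min, RT | Detection: Rhodamine 110 fluorescence at Ex 480/Em 540 nm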
SENP8 block-1: blocks human SENP8 cleavage of Nedd8 substrate | Q96LD8 | recombinant SENP8, Nedd8 substrate fluorescence | inhibition, % at 20 µM | 360,000 compounds, 0.64% hits | AID 602440; in the data active = inhibition mostly above about 40%, no sharp cut-off; inactive = mostly below about 27%
Target sequence (Q96LD8 whole entry, looked up): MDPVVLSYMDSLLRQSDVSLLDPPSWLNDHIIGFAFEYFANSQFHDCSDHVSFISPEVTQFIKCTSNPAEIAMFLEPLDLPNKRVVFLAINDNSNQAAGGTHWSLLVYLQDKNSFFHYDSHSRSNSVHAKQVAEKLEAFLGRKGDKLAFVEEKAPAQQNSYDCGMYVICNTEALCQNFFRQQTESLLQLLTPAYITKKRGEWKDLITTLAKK
SENP8 block-2: blocks the human protease SENP8; Q96LD8; purified SENP8, Z-RLRGG-aminoluciferin cleavage, luminescence; inhibition, % at 10 µM; 330,000 compounds, 1.2% hits; AID 2540; in the data active = inhibition above about 50%
SENP6 block: inhibitors of human SENP6 protease. Recombinant SENP6 catalytic domain, aminoluciferin luminescence. Q9GZR1. inhibition, % at 10 µM. AID 2599. 330,000 compounds, 1.8% hits;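 active = inhibition above about 50% at the single tested dose, limit read from the data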;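 also: plate controls were DMSO wells with enzyme for no effect and DMSO wells lacking enzyme for full effect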
SENP1 FRET inh: inhibitors of human SENP1 SUMO protease catalytic domain; Q9P0U3; inhibition, % at 10 µM; recombinant SENP1 catalytic domain, CyPet-SUMO1-YPet FRET cleavage; AID 624204; 360,000 compounds, 0.21% hits;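 active = inhibition at least 30% at 10 µM, raw YFP signal under a set limit, fluorescence ratio 0.5 to 1.5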;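 also: 0% = enzyme with DMSO and 100% = no enzyme wells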
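Assay system: hSENP1 catalytic domain, recombinant. Amount: SENP1 enzyme, 20 pM final. Schedule: 50 min reaction, RT, dark. Technique: FRET, CFP and YFP emission. Control set: no-enzyme wells low, DMSO-plus-enzyme wells high control.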
* hit, by the source's call; i = inactive; . = no result given.

SMILES	SENP7 inh	Apaf1 inhib	SENP8 block-1	SENP8 block-2	SENP6 block	SENP1 FRET inh
COc1cccc(N=Nc2c(N)[nH]n3c(=O)cc(-c4ccccc4)nc23)c1	12.2	37.5	65.3*	16.5	23.4	1.4
CCN(CC)c1ccc(N)cc1	6.0	38.5	5.9	1.9	-2.2	54.2*
O=C1Nc2ccccc2N(C(=O)c2ccc3ccccc3c2)C1c1nc2ccccc2[nH]1 (centres undefined)	.	.	-140.1	.	.	-30.1
Cc1cccc(NC(=S)NNC(=O)c2ccccc2Br)c1	16.2	3.5	7.4	10.9	68.1*	2.5
O=C1C(Nc2ccccc2)=C/C(=N/S(=O)(=O)c2cccs2)c2ccccc21	.	.	82.8*	.	.	1.9
O=C(Nc1ccccc1OC(=O)c1ccccc1)c1ccccc1	.	.	-19.3	.	.	10.7
Clc1c(CSc2nc3ccccc3o2)nc2ccccn12	36.7	-0.6	3.7	19.1	52.3*	-1.3
O=c1cc(-c2ccco2)oc2ccc(Cl)cc12	.	.	-401.2	.	.	-0.1
N#C/C(=C\c1ccccc1O)C(=O)Nc1cccnc1	75.1*	-1.3	2.6	50.6*	76.8*	-2.0
O=C(COc1ccc(Cl)cc1Cl)NC(=S)Nc1ccccc1C(=O)O	10.4	7.6	.	58.9*	63.9*	.
C=CCNc1nc(-c2ccc3c(c2)OCCO3)cs1	65.9*	-3.6	10.4	82.3*	90.2*	-2.7
O=C(O)c1ccc(N=Nc2c(O)[nH]c3ccc(Br)cc23)cc1	62.0*	7.8	38.2	69.5*	57.1*	9.7
Cc1ccc(S(=O)(=O)N(C)c2ccc(C(=O)NCCc3ccccc3)cc2)cc1	2.0	16.5	11.1	2.1	1.1	0.2
CC1(C)CC2(CCO1)OC(=O)CC2C(=O)Nc1ccc(Br)cc1 (centres undefined)	1.9	-7.4	25.8	2.7	2.7	3.7
COc1ncnc2c1ncn2CCCNCc1ccccc1	.	.	-17.0	.	.	3.5
COC(=O)c1ccc2nc(-c3ccccc3)c(Cc3ccccc3OC)n2c1	.	.	-356.1	.	.	5.9
Cc1[nH]n(-c2ccccc2)c(=O)c1C(c1ccc(O)c([N+](=O)[O-])c1)c1c(C)[nH]n(-c2ccccc2)c1=O	40.4	87.2*	79.6*	15.1	50.6*	1.8
Fc1cccc(Cl)c1CNc1ccc(N2CCCC2)cc1	-2.2	47.8*	-364.9	-11.4	-20.7	-18.5
CCC1C(=O)N=C(SCC(=O)Nc2cccc3ccccc23)NC1=O (centres undefined)	0.1	-19.3	6.7	-6.9	0.8	0.2
Cc1nc2sc(-c3ccccc3)cc2c(=O)n1N	98.7*	-12.6	-57.6	96.1*	94.6*	0.5
COc1ccc(O[C@H]2C=C[C@@H](c3ccccc3)O[C@@H]2CO/N=C(\C)CCN2CCc3nc(-c4ccccc4)c(-c4ccccc4)cc3C2)cc1	2.0	47.5*	.	-5.6	-3.7	.
COC(=O)c1cc2c(n1S(=O)(=O)c1ccc(C)cc1)C(=O)C(=O)c1[nH]cc(C(=O)OCc3ccccc3)c1-2	.	.	108.4*	.	.	0.2
COCCN1C(=O)c2ccccc2C1c1nc2ccccc2[nH]1 (centres undefined)	.	.	6.6	.	.	-0.4
CN(C)c1ccc(NC(=O)C[n+]2ccccc2)cc1	-12.7	-3.7	10.5	-0.3	-6.6	5.7
COc1ccc(N2CC(C(=O)Nc3nnc(SCC(=O)NCC4CCCO4)s3)CC2=O)cc1 (centres undefined)	-2.4	2.0	-0.8	2.3	1.8	-3.3
SMILES	SENP7 inh	Apaf1 inhib	SENP8 block-1	SENP8 block-2	SENP6 block	SENP1 FRET inh
COC1=CC(=O)c2nc(Cl)ccc2C1=O	.	.	87.8*	.	.	6.2
O=C(Nc1sc2c(c1C(=O)O)CCCC2)c1ccc(Cl)cc1	37.4	2.8	-119.7	78.0*	89.1*	1.6
Cc1cc(OC(=O)c2cccc(F)c2)c([N+](=O)[O-])c(=O)[nH]1	1.0	1.3	22.0	-3.0	7.2	1.1
Oc1ccc(/C=N/N2CCCCC2)cc1O	-3.4	2.2	45.2*	-11.4	-1.6	1.0
CC(C)c1ccc(S(=O)(=O)N2CCN(C(=O)C3CCCC3)CC2)cc1	5.6	12.8	4.7	-3.0	-11.6	0.1
O=C(OCc1cc(=O)n2ccsc2n1)C1(c2ccccc2)CC1	.	.	-52.9	.	.	-0.8
CC1CCCC(C)N1C(=O)COC(=O)c1cc(=O)[nH]c2ccccc12 (centres undefined)	-4.8	1.9	-249.7	-9.6	-2.3	2.7
NC(=O)c1c(NC(=O)c2cccs2)sc2c1CCCCCC2	2.6	-4.6	-167.2	-6.6	10.0	-4.8
Cc1cccc(/C=C/c2onc(C)c2[N+](=O)[O-])n1	-2.7	-17.1	.	2.3	1.3	.
O=C(Nc1nnc(-c2ccccn2)o1)c1cccc(Cl)c1	12.1	11.5	-1.2	9.8	-17.4	2.5
CCc1ccc(N2CSC3=C(C#N)C(c4cccs4)CC(=O)N3C2)cc1 (centres undefined)	8.4	20.0	0.3	11.5	38.1	-46.3
Cc1cc(C)n2nc(C(=O)OCC(=O)N(CC(C)C)C3CCS(=O)(=O)C3)nc2n1 (centres undefined)	1.4	-4.7	11.9	-2.2	6.7	0.1
Cc1c(NC(=O)C(C)OC(=O)c2sc3ccccc3c2Cl)c(=O)n(-c2ccccc2)n1C (centres undefined)	-2.0	7.9	8.6	-0.1	-24.8	1.7
COc1cc2[nH]c(C(=O)N3CCc4ccccc43)cc2c(OC)c1OC	20.5	10.3	-11.1	9.7	26.8	-2.6
OC(CNCc1ccccc1)Cn1ccc2ccccc21 (centres undefined)	-8.8	-8.2	-4.9	-13.1	-20.7	-20.1
O=C(Oc1ccc(Br)cc1C(=S)N1CCCCC1)c1cc([N+](=O)[O-])cc([N+](=O)[O-])c1	6.6	8.2	43.8*	2.3	-2.2	3.5
CCN(CC)c1ccc(/C=N/NC(=O)c2ccc(Br)o2)cc1	49.3	-1.7	-292.4	34.3	70.0*	-39.2
Nc1ncnc(Nc2ccccc2)n1	-11.0	3.6	3.8	-11.0	-19.9	0.2
CCCCCCCCN1C(=O)[C@H](CC(=O)NCCCC)C[C@@]2(C(=O)OC)CC(C)(C)CC=C12	.	.	11.1	.	.	2.7
Cc1ccc(C(=O)Oc2oc(-c3ccccc3)nc2C=Nc2ccc(N(C)C)cc2)cc1	-15.0	12.2	2.9	-13.4	-19.3	-23.7
CN(C)/C=C1/C(=O)N(c2ccc([N+](=O)[O-])cc2)N=C1c1ccccc1	97.2*	10.1	.	96.1*	101.5*	.
CCN(CC)CCOc1c(Br)ccc2c1sc1nc3n(c(=O)c12)CCC3	-2.9	1.0	-5.0	6.1	-14.0	-1.9
O=[N+]([O-])c1ccc(O)c(/C=N/Nc2ccc(Cl)nn2)c1	-7.4	15.6	20.1	27.3	54.4*	5.4
O=C(Nc1ccc(O)cc1C(=O)O)c1ccc2c(c1)C(=O)N(Cc1ccco1)C2=O	-2.2	3.3	17.9	0.2	-10.8	4.4
